Compound activity (PubChem)
FXN GAA850 act = activators of GAA850 frataxin (FXN) promoter | HEK293 lucGAA850 FXN promoter luciferase reporter, 24 h; percent of 10 µM SAHA response | activation, % at 6 µM | hit rate 0.56% among 360,000 | AID 540364;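 active means activation above the average of all compounds screened plus 3 SD, cutoff fixed separately per campaign, cut at about 7.5% in these data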;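 further: 0% = DMSO wells and 100% = 10 µM SAHA wells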
EBI2 block = EBI2 (human) antagonism. hit rate 0.81% among 360,000. inhibition, % at 5 µM. EBI2 beta-arrestin recruitment, luminescence, 7a,25-OHC stimulated; in the data active means inhibition above about 38%;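 further: enzyme fragment complementation signal reports receptor beta-arrestin coupling in cells; 0% = agonist plus DMSO wells and 100% = wells without agonist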
CCR6 antagonist = antagonists of human CCR6 receptor | P51684 | CHO-K1 CCR6 PathHunter beta-arrestin, luminescence, CCL20-stimulated | inhibition, % at 20 µM | hit rate 0.49% among 340,000;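 active means compounds whose inhibition of the agonist-driven luminescence signal at 20 µM reaches about 50%, limit read from the data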;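 further: cells stimulated with CCL20 at 14 nM final; plate controls were DMSO with CCL20 for no effect and DMSO without agonist for full effect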
APJ antag = APJ receptor antagonism. CHO-K1 APJ beta-arrestin complementation, luminescence. inhibition, % at 20 µM. hit rate 0.32% among 330,000;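 active means inhibition above about 40% at 20 µM, limit read from the data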;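 further: cells challenged with 10 nM apelin-13 agonist together with compound; plate controls were apelin-13 plus DMSO wells for no effect and DMSO wells lacking apelin-13 for full effect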
Target sequence (P35414 whole entry, looked up): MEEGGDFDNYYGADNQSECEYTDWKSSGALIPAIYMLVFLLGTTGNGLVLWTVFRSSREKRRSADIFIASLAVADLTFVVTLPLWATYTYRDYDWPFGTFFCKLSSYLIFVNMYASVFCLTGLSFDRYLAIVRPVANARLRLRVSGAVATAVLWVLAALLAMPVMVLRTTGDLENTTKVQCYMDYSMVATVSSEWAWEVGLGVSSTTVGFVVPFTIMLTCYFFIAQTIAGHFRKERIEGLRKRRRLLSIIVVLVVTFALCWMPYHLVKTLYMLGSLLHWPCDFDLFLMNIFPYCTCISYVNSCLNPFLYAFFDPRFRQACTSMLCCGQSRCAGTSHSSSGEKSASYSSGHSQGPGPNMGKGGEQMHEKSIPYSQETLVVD
APJ agonist = activates the human apelin receptor APJ | AID 2520 | CHO-K1 APJ PathHunter beta-arrestin, luminescence; 0% DMSO wells, 100% apelin | activation, % at 20 µM | P35414 | hit rate 0.11% among 330,000;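 active means activation more than six SD over the plate average, tested at 20 µM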;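 further: 0% = DMSO alone and 100% = apelin-13 at 10 nM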
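Material: CHO-K1 APJ beta-arrestin complementation cell line; Input: cell density 1000 per well; Incubation: compound stimulation 90 min at 25 °C, detection 60 min; Signal: luminescence from split beta-galactosidase complementation, Galacton Star/Emerald II substrate; Controls: DMSO-only wells as negative, 10 nM Apelin-13 as positive control.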
CXCR6 inh = blocks human CXCR6 beta-arrestin recruitment; CHO-K1 PathHunter CXCR6 beta-arrestin, luminescence; inhibition, % at 20 µM; hit rate 0.36% among 360,000; in the data active means inhibition above about 34%, passing the limit was not always enough;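 further: antagonist mode with CXCL16 agonist at 10 nM final; 0% = 10 nM CXCL16 with DMSO and 100% = unstimulated wells without agonist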
GAA30 FXN cntr = activates GAA30 frataxin promoter, counter-screen for GAA850 activators; shares compounds with FXN GAA850 act; HEK293 lucGAA30 FXN promoter luciferase, 24 h; DMSO = 0%, 5 µM ipriflavone = 100%; activation, % at 6 µM; hit rate 66% among 1,900; AID 588350;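 active means mean activation above the mean of solvent-only control wells plus 3 SD, cut at about 22% in these data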;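 further: counterscreen of GAA850 promoter hits where activity marks nonselective or luminescence artifacts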
FXN GAA850 conf = GAA850 FXN promoter activation confirmation | shares compounds with FXN GAA850 act | hit rate 86% among 1,900 | HEK293 lucGAA850 FXN promoter luciferase reporter, 24 h; 100% = activation by SAHA | activation, % at 6 µM;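 active means mean activation above a set limit taken from the primary screen, cut at about 8% in these data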;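 further: 0% = DMSO wells and 100% = 10 µM SAHA wells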
Active calls of the source: *. A selection: hits, their analogues and other compounds. The true share with any hit is near 2%.

What do the screens show for `Cc1ccc(CNc2ccc3c(c2)ncn3C(C)(C)C)cc1`?
FXN GAA850 act: 10.0*; EBI2 block: 1; CCR6 antagonist: 0; APJ antag: -38; APJ agonist: 8; CXCR6 inh: -2; GAA30 FXN cntr: 107*; FXN GAA850 conf: 37*

How did O=C(O)c1ccc(N/N=C/c2cc3ccccc3nc2Cl)cc1 do in these assays?
FXN GAA850 act: 11*; EBI2 block: -12; CCR6 antagonist: 6; APJ antag: 0; APJ agonist: -5; CXCR6 inh: 4; GAA30 FXN cntr: 120*; FXN GAA850 conf: 47*

What do the screens show for `O=C(CNC(=O)c1cccc(Cl)c1)NCCCSc1ccccc1`?
FXN GAA850 act: -2; EBI2 block: -11; CCR6 antagonist: 8; APJ antag: -40; APJ agonist: -1; CXCR6 inh: 3

What do the screens show for `CCCCC(=O)N/N=C/c1ccc(Sc2cccc3cccnc23)o1`?
FXN GAA850 act: 15*; EBI2 block: 15; CCR6 antagonist: 39; APJ antag: 7; APJ agonist: -3; CXCR6 inh: 28; GAA30 FXN cntr: 25*; FXN GAA850 conf: 7.7*

Results for Clc1nc2ccccc2cc1/C=N/Nc1nc2ccccc2[nH]1 ?
FXN GAA850 act: 8.4*; EBI2 block: 2; CCR6 antagonist: 10; APJ antag: 1; APJ agonist: 1; CXCR6 inh: 2; GAA30 FXN cntr: 128*; FXN GAA850 conf: 44*

How did Cc1cccc2cc(/C=N/Nc3ccc(C(=O)O)cc3)c(Cl)nc12 do in these assays?
FXN GAA850 act: 12*; EBI2 block: 4; CCR6 antagonist: 9; APJ antag: -4; APJ agonist: -2; CXCR6 inh: -2; GAA30 FXN cntr: 128*; FXN GAA850 conf: 49*

How did COc1cc(CNC(=O)c2ccc3oc(C(C)C)nc3c2)cc(OC)c1 do in these assays?
FXN GAA850 act: 1; EBI2 block: 3; CCR6 antagonist: 18; APJ antag: 0; APJ agonist: -3; CXCR6 inh: 4

Results for Cc1cc(Cl)c2oc(C(=O)N(C)C3CCOC3)c(C)c2c1 (centres undefined) ?
FXN GAA850 act: 9.8*; EBI2 block: 10; CCR6 antagonist: 11; APJ antag: 5; APJ agonist: -5; CXCR6 inh: 1; GAA30 FXN cntr: 98*; FXN GAA850 conf: 38*

How did CCOC(=O)C1CCN(S(=O)(=O)c2cccc(-c3csc(C)n3)c2)CC1 do in these assays?
FXN GAA850 act: 8.4*; EBI2 block: 1; CCR6 antagonist: 14; APJ antag: 18; APJ agonist: -4; CXCR6 inh: 1; GAA30 FXN cntr: 6; FXN GAA850 conf: 3

How did O=C(CN(Cc1ccc(Br)cc1)S(=O)(=O)c1ccccc1)NCc1cccnc1 do in these assays?
FXN GAA850 act: 0; EBI2 block: -12; CCR6 antagonist: 14; APJ antag: 0; APJ agonist: -2; CXCR6 inh: 6

Results for C(=N\Nc1nc2ccccc2[nH]1)/c1ccncc1 ?
FXN GAA850 act: 2; EBI2 block: -1; CCR6 antagonist: 15; APJ antag: 19; APJ agonist: -1; CXCR6 inh: -7

Results for Cc1cc(C)c(S(=O)(=O)N2CCCC(C(=O)NCc3ccncc3)C2)c(C)c1 (centres undefined) ?
FXN GAA850 act: 4; EBI2 block: -19; CCR6 antagonist: 5; APJ antag: -52; APJ agonist: -1; CXCR6 inh: 0

Results for Cn1c(/C=N/Nc2nc3ccccc3[nH]2)nc2ccccc21 ?
FXN GAA850 act: 8.5*; EBI2 block: -1; CCR6 antagonist: -19; APJ antag: 12; APJ agonist: -2; CXCR6 inh: 0; GAA30 FXN cntr: -33; FXN GAA850 conf: -10

What do the screens show for `Cc1nc2c(-c3ccccc3)cnn2c(N2CCOCC2)c1C`?
FXN GAA850 act: 8.3*; EBI2 block: 9; CCR6 antagonist: 3; APJ antag: -5; APJ agonist: -2; CXCR6 inh: -2; GAA30 FXN cntr: 127*; FXN GAA850 conf: 44*
